# Measured values reported in BindingDB's records for doi:10.1021/jm000269t (Amgen, 2000).
# Molecular target: T1, Neuropeptide Y receptor type 5 (Homo sapiens, UniProt Q15761)
# T1 sequence (Q15761 whole entry): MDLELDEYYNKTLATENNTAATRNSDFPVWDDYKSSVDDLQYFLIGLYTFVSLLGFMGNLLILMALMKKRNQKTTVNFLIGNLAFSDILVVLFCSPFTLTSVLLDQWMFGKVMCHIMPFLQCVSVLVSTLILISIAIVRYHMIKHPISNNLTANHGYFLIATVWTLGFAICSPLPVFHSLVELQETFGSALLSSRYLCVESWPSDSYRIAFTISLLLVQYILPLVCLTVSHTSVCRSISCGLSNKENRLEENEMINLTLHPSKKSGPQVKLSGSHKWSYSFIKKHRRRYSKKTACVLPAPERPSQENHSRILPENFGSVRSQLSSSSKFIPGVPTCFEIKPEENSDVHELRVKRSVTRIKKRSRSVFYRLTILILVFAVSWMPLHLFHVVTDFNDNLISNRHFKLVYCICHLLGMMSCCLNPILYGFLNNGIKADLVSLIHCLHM
# Test: Affinity for human neuropeptide Y receptor Y5, binding was evaluated in an in vitro radioligand [125I]PYY binding assay
# Method in brief: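 HEK 293 cells expressing human Y5 receptor, harvested in PBS and homogenized in sucrose buffer; membranes washed by repeated 48000g spins and resuspended in MEM/Earle's assay buffer (25 mM HEPES, 0.1% BSA, STI, Pefabloc, pH 7.4). Membranes (200 µg tissue) incubated with compounds and 0.15 nM [125I]PYY, 2 h at 30 °C. Nonspecific binding defined with 1 µM PYY. Filtration read-out; IC50 by nonlinear regression, averaging at least two 6-point curves.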
row,IC50 [nM],Compound
1,0.5,"Cc1ccc(-c2cc3nc(C)nc(N4CCCCC4)c3[nH]2)cc1 [2-Methyl-4-piperidin-1-yl-6-p-tolyl-5H-pyrrolo[3,2-d]pyrimidine]"
2,0.5,"Cc1nc(N2CCCCC2)c2[nH]c(-c3ccc(C)o3)cc2n1 [2-Methyl-6-(5-methyl-furan-2-yl)-4-piperidin-1-yl-5H-pyrrolo[3,2-d]pyrimidine]"
